Screening data as filed in PubChem.
Rows were chosen to be rich in hits. Some 8.7% of all compounds tested hit in one or more screens of this group.
PostGolgi ctrl: inhibits growth of the yeast control strain. inhibition, % at 10 µM. 5% of 98,000 active. AID 738. efflux-deficient yeast background strain, growth absorbance A615, 16 h
PostGolgi yeast: growth inhibition of a yeast mutant, post-Golgi transport screen | post-Golgi transport phenotypic cell assay | inhibition, % at 10 µM | 0.9% of 98,000 active | AID 739;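 note: yeast cells grown in 1536-well plates; yeast grown about 18 h at 30C before absorbance read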
Cav32 inh: human Cav3.2 channel inhibition, primary screen; Cav3.2-expressing cells, Fluo-4 calcium fluorescence FDSS; stronger effect = lower value; B-score at 10 µM; 4% of 100,000 active; AID 449739;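 active = single-dose well whose peak fluorescence ratio is a statistical outlier from its plate by either plate-standardised score or position-corrected B-score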
Ecoli tolC: blocks growth of E. coli BW25113 tolC mutant. AID 573. OD615. growth inhibition, % at 10 µM (by protocol). 2.2% of 65,000 active;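 active = growth inhibition at or above a cutoff equal to the mean over every tested compound plus 3 SD, cut at about 60% in these data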;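 note: growth measured after 20 h incubation at 37 °C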
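Test system: tolC-deleted E. coli BW25113 | Medium: LB with kanamycin 50 µg/mL | Compound dosing: Single concentration, 10 µM final per compound | Schedule: 37 °C, 20 h exposure | Measured by: OD at 615 nm | Evaluation: Percent growth inhibition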
Pyk2 oligo antag: Pyk2 (human) oligomerization antagonism. Q293 cells, Pyk2 FERM NanoBiT luminescence; stronger effect = lower value. z-score (the deposit names both 25 µM and 10 µM). 0.83% of 99,000 active;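 active = Z-score of -3 or lower, scaled per plate to the spread of control and sample wells; inactive = z-score above -3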;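 note: negative z-score means lost luminescence so less FERM oligomerization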
Ecoli WT expand: blocks growth of wild type E. coli BW25113 | OD600 absorbance | growth inhibition, % at 100 µM | AID 710 | 0.15% of 98,000 active;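 active = growth inhibition above about 50% at one test dose, limit read from the data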;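 note: growth measured after 20 h incubation at 37 °C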
* marks the source's active call; other numbers are inactive results; nt = not tested or not shown. Cut-off read from the data, not from the text of the source, unless noted: active = inhibition above about 30%; inactive = the rest.

SMILES | PostGolgi ctrl | PostGolgi yeast | Cav32 inh | Ecoli tolC | Pyk2 oligo antag | Ecoli WT expand
COc1cccc(Oc2cn[nH]c2-c2ccc(O)cc2O)c1 | 16 | -1 | -2.7 | 96* | -2.5 | 24
Cc1cc(=O)[nH]c(SCC(=O)c2ccc(C)c(C)c2)n1 | 3 | 87* | -0.4 | 5 | 0.37 | 1
Cc1nc2sc3c(c2c2nc(-c4ccco4)nn12)CC(C)(C)OC3 | nt | nt | nt | -12 | nt | nt
Cc1noc(C)c1COC(=O)c1cccnc1SCC(=O)Nc1ccc2c(c1)OCO2 | 16 | 4 | -3.6 | 11 | 0.93 | -16
O=C(c1ccccc1)c1cccc(NC(=O)c2ccco2)c1 | 38* | -4 | -0.7 | 32 | -0.78 | 2
CC(=O)N(c1ccc(N(C(C)=O)S(=O)(=O)c2cccs2)cc1)S(=O)(=O)c1cccs1 | 66* | 0 | 0.41 | 17 | 0.3 | 9
COC(=O)c1ccccc1NC(=O)c1ccc(COc2cccc3ccccc23)o1 | 9 | 0 | -1.1 | nt | -0.69 | -11
COc1ccc(CCNc2oc(COc3ccccc3F)nc2C#N)cc1 | 16 | 2 | -5.9* | 88* | -0.52 | -6
COc1cccc(-c2csc(N3CCN(S(=O)(=O)c4ccc(F)cc4)CC3)n2)c1 | 37* | -1 | 0.022 | -7 | 0.3 | -20
O=C(CSCC(=O)N1CCCCC1)Nc1nc(-c2ccc(Cl)s2)cs1 | 72* | 32* | -5.2* | 46 | nt | -22
Clc1ccccc1CSc1nnc(Cn2cnc3ccccc32)n1-c1ccccc1 | 8 | 10 | -2.2 | nt | 0.06 | 2
Cc1cc(O)c(/C=N/Nc2ccc(Cl)cc2)c(=O)o1 | 8 | 66* | -0.59 | nt | -0.37 | 95*
O=C(NCc1ccco1)c1cnn2c(C(F)F)cc(-c3ccccc3)nc12 | 10 | 21 | 0.3 | -2 | -0.62 | -8
CCOC(=O)c1c(N2C(=O)C3C4C=CC(O4)C3C2=O)sc2c1CCCC2 (configuration not stated) | 15 | -6 | nt | 1 | -0.28 | -15
Cn1c(CCNC(=O)c2ccccc2)nc2cc(NC(=O)C3CCCCC3)ccc21 | -3 | -1 | 1.7 | nt | 0.29 | -2
Cc1cc(C)n(Cc2ccccc2Cl)n1 | 9 | 0 | -0.28 | -12 | 0.84 | 9
O=C(C[n+]1cccc(NC(=O)c2ccccc2)c1)c1ccc(NC(=O)c2ccccc2)cc1 | 5 | -17 | nt | nt | -0.16 | 62*
O=c1oc2c3c4c(cc2c(C(F)(F)F)c1CCN1CCOCC1)CCCN4CCC3 | 20 | 5 | -6.6* | 16 | -0.48 | -2
COc1cc(N2CCCC2)c(OC)cc1/C=C(/C#N)c1ccc(F)cc1 | nt | nt | -3.7 | nt | -2.7 | nt
CSc1nc2ccc(S(=O)(=O)N3CCCCC3)cc2s1 | 3 | -1 | -0.52 | nt | -2.1 | -9
COc1ccc(-c2cc(C(F)F)nc(-n3nc(C)cc3C)n2)cc1 | 31* | -1 | -0.18 | 0 | -0.17 | -1
CC(c1ccco1)N(C(=O)c1ccc(Cl)s1)c1ccccn1 (configuration not stated) | nt | nt | 0.1 | 3 | nt | nt
O=C(O)c1ccc(-c2noc(-c3ccc(F)cc3)n2)cc1 | nt | nt | 0.46 | nt | nt | nt
O=C(NC1CCCCCCC1)C1CCN(c2nc3ccccc3o2)CC1 | 66* | 5 | -0.14 | 6 | -0.12 | 2
CC(=O)Nc1ccccc1Nc1nc(NCCO)nc(N2CCCC2)n1 | nt | nt | 0.74 | nt | nt | nt
SMILES | PostGolgi ctrl | PostGolgi yeast | Cav32 inh | Ecoli tolC | Pyk2 oligo antag | Ecoli WT expand
CCOc1cccc(NC(=O)C2CC(=O)NC(=Nc3ccccc3)S2)c1 (configuration not stated) | -1 | -2 | -4.9* | 5 | -0.12 | 0
CCCCCn1c(CN2CCN(c3cccc(Cl)c3)CC2)nc2c1c(=O)n(C)c(=O)n2C | nt | nt | -4.1 | 62* | -0.02 | nt
O=C1[C@H]2[C@@H](C(=O)N1c1cc(Cl)cc(Cl)c1)[C@]1(C(=O)Nc3ccccc31)N1CCC[C@@H]21 | 25 | -2 | -1.9 | 80* | -0.14 | 11
O=C(NC(C(=O)c1ccccc1)N1CCCCC1)c1ccccc1 (configuration not stated) | -4 | 38* | -1.5 | 11 | 0.89 | 6
Cc1cc(N2C(=O)C(=O)/C(=C(/O)c3ccc(F)cc3)C2c2cccc(Br)c2)no1 (configuration not stated) | 11 | 7 | -3.4 | 9 | -0.14 | -1
COc1ccccc1NC(=O)c1csc(-n2nc(C)cc2C(F)(F)F)n1 | 3 | 4 | 1.2 | nt | 0.44 | -12
COc1ccc(C2(CNC(=O)CCC(=O)O)CCCC2)cc1OC | 0 | -6 | 0.48 | nt | 0.75 | 1
COc1cc2c(C#N)c(N3CCc4ccccc4C3)nc(N)c2c(N)n1 | 77* | 27 | 0.4 | 74* | -0.38 | -14
C=CCSC1=C(C#N)C(c2ccc(C(C)C)cc2)CC(=O)N1 (configuration not stated) | 38* | -2 | -3.5* | 37 | nt | 9
O=C(O)c1ccc2c(c1)C(=O)N(c1cc(C(=O)O)ccc1Br)C2=O | 30* | -4 | 0.06 | 0 | 0.89 | 4
Cc1c(NC(=O)c2cnn3c2NC(c2ccc(Br)cc2)CC3C(F)(F)F)c(=O)n(-c2ccccc2)n1C (configuration not stated) | nt | nt | -7.8* | nt | 0.32 | nt
CCOc1ccc(C2/C(=C(/O)c3ccc(F)cc3)C(=O)C(=O)N2CCCN(C)C)cc1 (configuration not stated) | 44* | -6 | -0.56 | 4 | -0.24 | 5
O=C1c2ccccc2C(=O)N1CCCCn1c(=O)oc2ccccc21 | 44* | 4 | -0.24 | -4 | 0.22 | -2
CC(=O)NC(CCS(C)(=O)=O)C(=O)Nc1cc(Cl)ccc1Cl (configuration not stated) | 32* | -3 | 0.23 | -21 | nt | 7
CC(NC(=O)Nc1cccnc1)(C(F)(F)F)C(F)(F)F | 11 | 18 | -0.86 | -2 | 0.31 | 5
O=C(Cc1cccc2ccccc12)N1CCCc2ccccc21 | 13 | 1 | -4.5* | nt | -1.4 | 12
FC(F)(F)C(Oc1nc(NC2CCCCC2)nc(N2CCOCC2)n1)C(F)(F)F | 22 | -7 | -4.9* | 29 | 0.14 | -4
CCC(=O)Nc1ccc(N2CCN(Cc3ccccc3)CC2)cc1 | 3 | 1 | 0.41 | -13 | 0.33 | 0
CCCCN(CCCC)c1nc2ccccc2nc1C(C#N)C(=O)NCCCOC (configuration not stated) | 3 | -9 | -8.1* | 18 | 0.55 | -12
Cc1sc2nc(C3CC3)nc(SCC(=O)N3CC(=O)Nc4ccccc43)c2c1C | 17 | 5 | 0.58 | nt | -2.5 | -7
Nc1c(C(=O)NC2CCCCC2)nsc1C(=O)OCC(=O)NC1CCCCC1 | 31* | -8 | -0.014 | 15 | 0.41 | -11
O=C(CCN1CCC(c2ccccc2)C1)c1ccccc1 (configuration not stated) | 1 | -1 | 2.2 | nt | 0.8 | 4
O=C1CN(c2ccccc2F)C(=O)CN1c1ccccc1F | 37* | 13 | 0.26 | 8 | -0.1 | 6
